Laboratory results from ChEMBL document CHEMBL2311333, “Synthesis and antimycobacterial evaluation of pyrazinamide derivatives with benzylamino substitution” (Bioorg Med Chem Lett, 2013).

Key:
[1] = system: Mycobacterium tuberculosis; assay: Antimycobacterial activity against Mycobacterium tuberculosis H37Rv CNCTC My 331/88 after 10 to 14 days by microdilution panel method; assay type: functional
In short: (§1)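 Whole-cell microdilution panel assay on strains from the Czech National Collection of Type Cultures (M. tuberculosis H37Rv My 331/88, M. avium ssp. avium Chester My 80/72, M. avium My 152/73). MIC (μg/mL) was read visually as the lowest concentration of compound that inhibited mycobacterial growth.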

[2] = Lipophilicity, log K of the compound in methanol-water mixture by HPLC analysis; assay type: physicochemical
[3] = system: HepG2; assay: Cytotoxicity against human HepG2 cells; assay type: cell-based
[4] = Selectivity index, ratio of IC50 for human HepG2 cells to MIC for Mycobacterium tuberculosis H37Rv CNCTC My 331/88; assay type: functional
In short: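 Cytotoxicity was measured as the decrease in viability of human liver Hep G2 cells, read colorimetrically by tetrazolium salt reduction over a dilution series. IC50 was taken from this readout, and SI was calculated as the Hep G2 IC50 divided by the M. tuberculosis H37Rv MIC from the microdilution panel assay.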

[5] = system: Mycobacterium avium; assay: Antimycobacterial activity against Mycobacterium avium CNCTC My 152/73 after 10 to 14 days by microdilution panel method; assay type: functional; in short: as §1
[6] = system: Mycobacterium kansasii; assay: Antimycobacterial activity against Mycobacterium kansasii CNCTC My 235/80 after 10 to 14 days by microdilution panel method; assay type: functional
In short: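 Microdilution panel method. Strain obtained from Czech National Collection of Type Cultures (CNCTC My 235/80). MIC in μg/mL read visually as the lowest compound concentration that inhibited mycobacterial growth.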

[7] = system: Mycobacterium avium; assay: Antimycobacterial activity against Mycobacterium avium CNCTC My 80/72 after 10 to 14 days by microdilution panel method; assay type: functional; in short: as §1
[8] = system: Mycobacterium tuberculosis; assay: Ratio of pyrazinamide MIC to compound MIC for Mycobacterium tuberculosis H37Rv CNCTC My 331/88; assay type: functional

| SMILES | MIC [1] | log K [2] | IC50 [3] | Selectivity Index [4] | MIC [5] | MIC [6] | MIC [7] | Ratio [8] |
| --- | --- | --- | --- | --- | --- | --- | --- | --- |
| COc1ccc(CNc2nc(C#N)cnc2C#N)cc1 | 188 µM | 0.3259 | 95.9 µM | 0.5 | > 100 µg/mL | 99 µM | > 100 µg/mL | – |
| N#Cc1cnc(C(N)=O)c(NCc2ccccc2)n1 | > 100 µg/mL | 0.326 | – | – | > 100 µg/mL | > 100 µg/mL | > 100 µg/mL | – |
| Cc1ccc(CNc2nc(C#N)cnc2C(N)=O)cc1 | 47 µM | 0.5533 | 54.6 µM | 1.2 | > 100 µg/mL | > 100 µg/mL | > 100 µg/mL | – |
| COc1ccc(CNc2nc(C#N)cnc2C(N)=O)cc1 | > 100 µg/mL | 0.3074 | – | – | > 100 µg/mL | > 100 µg/mL | > 100 µg/mL | – |
| N#Cc1cnc(C(N)=O)c(NCc2ccc(N)cc2)n1 | 47 µM | -0.2005 | > 1000 µM | >21.3 | > 100 µg/mL | > 100 µg/mL | > 100 µg/mL | – |
| N#Cc1cnc(C(N)=O)c(NCc2cccc(Cl)c2)n1 | > 100 µg/mL | 0.5141 | – | – | > 100 µg/mL | > 100 µg/mL | > 100 µg/mL | – |
| N#Cc1cnc(C(N)=O)c(NCc2ccc(Cl)cc2)n1 | > 100 µg/mL | 0.5421 | – | – | > 100 µg/mL | > 100 µg/mL | > 100 µg/mL | – |
| N#Cc1cnc(C(N)=O)c(NCc2ccc(Cl)c(Cl)c2)n1 | > 100 µg/mL | 0.7353 | – | – | > 100 µg/mL | > 100 µg/mL | > 100 µg/mL | – |
| N#Cc1cnc(C(N)=O)c(NCc2cccc([N+](=O)[O-])c2)n1 | 84 µM | 0.1331 | 457 µM | 5.4 | > 100 µg/mL | > 100 µg/mL | > 100 µg/mL | – |
| N#Cc1cnc(C(N)=O)c(NCc2cccc(C(F)(F)F)c2)n1 | 78 µM | 0.5104 | 27.8 µM | 0.4 | > 100 µg/mL | > 100 µg/mL | > 100 µg/mL | – |
| N#Cc1cnc(C#N)c(NCc2ccccc2)n1 | 53 µM | 0.335 | 60.8 µM | 1.1 | 53 µM | 106 µM | 106 µM | – |
| Cc1ccc(CNc2nc(C#N)cnc2C#N)cc1 | 25 µM | 0.5598 | 70.8 µM | 2.8 | > 100 µg/mL | > 100 µg/mL | > 100 µg/mL | 2 |
| N#Cc1cnc(C#N)c(NCc2ccc(N)cc2)n1 | 100 µM | -0.1621 | 549 µM | 5.5 | > 100 µg/mL | > 100 µg/mL | > 100 µg/mL | – |
| N#Cc1cnc(C#N)c(NCc2cccc(Cl)c2)n1 | 46 µM | 0.5456 | 40 µM | 0.9 | > 100 µg/mL | 46 µM | > 100 µg/mL | – |
| N#Cc1cnc(C#N)c(NCc2ccc(Cl)cc2)n1 | 93 µM | 0.5735 | 35.5 µM | 0.4 | > 100 µg/mL | 46 µM | > 100 µg/mL | – |
| N#Cc1cnc(C#N)c(NCc2ccc(Cl)c(Cl)c2)n1 | > 100 µg/mL | 0.783 | – | – | > 100 µg/mL | > 100 µg/mL | > 100 µg/mL | – |
| N#Cc1cnc(C#N)c(NCc2cccc([N+](=O)[O-])c2)n1 | > 100 µg/mL | 0.2049 | – | – | > 100 µg/mL | > 100 µg/mL | > 100 µg/mL | – |
| N#Cc1cnc(C#N)c(NCc2cccc(C(F)(F)F)c2)n1 | > 100 µg/mL | 0.5615 | – | – | > 100 µg/mL | > 100 µg/mL | > 100 µg/mL | – |
| Cc1ccccc1CNc1nc(C#N)cnc1C#N | > 100 µg/mL | 0.5043 | – | – | > 100 µg/mL | > 100 µg/mL | > 100 µg/mL | – |
| NNC(=O)c1ccncc1 [ISONIAZID] | 11 µM | – | – | – | 23 µM | 91 µM | 46 µM | – |
| NC(=O)c1cnccn1 [PYRAZINAMIDE] | 51 µM | – | – | 775 | > 100 µg/mL | > 100 µg/mL | > 100 µg/mL | – |
